Measurements taken from ChEMBL document CHEMBL3994616, “Rational design, synthesis, and evaluation of novel 2,4-Chloro- and Hydroxy-Substituted diphenyl Benzofuro[3,2-b]Pyridines: Non-intercalative catalytic topoisomerase I and II dual inhibitor” (Eur J Med Chem, 2017).
Structures can show the parent of a compound that is named as a salt. Calls of active or inactive are those of the source. The rule behind the calls is not given here.

Assays:
HCT-15 [1] = test: Antiproliferative activity against human HCT15 cells after 72 hrs by CCK8 assay; type: functional, cell-based; conditions: HCT-15, 72 h
In short: (§1)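 Cells seeded at 2-4 x 10⁴ per well, cultured overnight in medium with 10% FBS at 37 °C, 5% CO₂, then serum-starved 4 h. Graded compound concentrations added for 72 h, CCK-8 added for a further 4 h, absorbance read at 450 nm. IC50 from a four-parameter logistic fit. Results come from three experiments, each in triplicate.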

T47D = test: Antiproliferative activity against human T47D cells after 72 hrs by CCK8 assay; type: functional, cell-based; in short: as §1
[2] = molecular target: DNA topoisomerase 2-alpha (Homo sapiens) (UniProt P11388); conditions: 250 uM
DNA topoisomerase 2-alpha (Homo sapiens), sequence (P11388 whole entry): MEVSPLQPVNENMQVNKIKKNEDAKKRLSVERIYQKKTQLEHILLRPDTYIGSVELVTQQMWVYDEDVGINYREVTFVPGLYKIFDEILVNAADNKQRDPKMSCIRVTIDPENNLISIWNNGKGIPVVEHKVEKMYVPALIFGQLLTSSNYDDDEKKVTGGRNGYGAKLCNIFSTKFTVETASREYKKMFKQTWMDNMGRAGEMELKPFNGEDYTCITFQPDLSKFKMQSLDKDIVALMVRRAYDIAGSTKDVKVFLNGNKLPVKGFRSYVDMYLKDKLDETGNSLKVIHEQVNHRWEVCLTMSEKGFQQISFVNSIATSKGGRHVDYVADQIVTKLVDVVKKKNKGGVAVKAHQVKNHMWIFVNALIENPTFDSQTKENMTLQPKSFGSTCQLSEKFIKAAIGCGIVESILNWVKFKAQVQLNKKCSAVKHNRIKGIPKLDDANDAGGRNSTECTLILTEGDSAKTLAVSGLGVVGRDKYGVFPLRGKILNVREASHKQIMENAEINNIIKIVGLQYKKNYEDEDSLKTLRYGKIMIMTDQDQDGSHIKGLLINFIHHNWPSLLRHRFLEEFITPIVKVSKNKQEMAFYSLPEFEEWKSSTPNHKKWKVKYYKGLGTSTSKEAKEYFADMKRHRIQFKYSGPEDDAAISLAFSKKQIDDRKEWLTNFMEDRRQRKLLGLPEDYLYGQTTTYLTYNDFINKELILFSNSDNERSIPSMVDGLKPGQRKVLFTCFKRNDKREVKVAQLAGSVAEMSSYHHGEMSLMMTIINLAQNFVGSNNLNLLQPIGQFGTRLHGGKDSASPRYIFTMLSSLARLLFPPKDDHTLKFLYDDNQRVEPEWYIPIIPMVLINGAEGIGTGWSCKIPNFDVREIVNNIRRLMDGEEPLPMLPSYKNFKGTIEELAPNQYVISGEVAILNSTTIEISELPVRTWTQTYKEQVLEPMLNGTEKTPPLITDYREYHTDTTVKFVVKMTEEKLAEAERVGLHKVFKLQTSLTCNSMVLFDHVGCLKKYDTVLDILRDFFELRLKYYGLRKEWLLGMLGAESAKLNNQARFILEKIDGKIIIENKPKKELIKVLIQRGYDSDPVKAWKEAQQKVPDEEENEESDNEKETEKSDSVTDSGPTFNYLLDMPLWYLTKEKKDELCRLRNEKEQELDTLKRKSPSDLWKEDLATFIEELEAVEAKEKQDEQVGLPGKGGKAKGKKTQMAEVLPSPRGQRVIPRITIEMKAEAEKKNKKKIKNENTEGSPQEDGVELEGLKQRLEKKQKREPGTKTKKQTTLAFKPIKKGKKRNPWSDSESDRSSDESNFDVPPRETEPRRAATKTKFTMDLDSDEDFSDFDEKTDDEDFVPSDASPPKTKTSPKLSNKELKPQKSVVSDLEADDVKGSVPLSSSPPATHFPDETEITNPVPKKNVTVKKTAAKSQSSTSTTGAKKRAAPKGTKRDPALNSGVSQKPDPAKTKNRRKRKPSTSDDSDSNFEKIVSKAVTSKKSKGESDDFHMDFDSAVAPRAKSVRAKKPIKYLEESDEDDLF

[3] = molecular target: DNA topoisomerase 2-alpha (Homo sapiens) (UniProt P11388); test: Inhibition of human recombinant topoisomerase-2alpha-mediated relaxation of supercoiled pBR322 DNA at 100 uM after 30 mins by ethidium bromide staining based agarose gel electrophoresis method relative to control
HeLa = test: Antiproliferative activity against human HeLa cells after 72 hrs by CCK8 assay; type: functional, cell-based
HCT-15 [4] = test: Induction of DNA damage in human HCT15 cells assessed as comet tail formation at 30 uM after 24 hrs using SYBRGreen stain by electrophoresis based fluorescence microscopic method (reference value: 3 +/- 1.1%); type: functional
HCT-15 [5] = test: Induction of DNA damage in human HCT15 cells assessed as increase in gammaH2AX level at 30 uM after 24 hrs by Western blot method; type: functional, cell-based
In short: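 HCT15 cells exposed to 30 µM for 24 h, then lysed. 60 µg protein per sample run on 12% SDS-PAGE, and γ-H2AX detected by western blot.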

Bos taurus [6] = species on record: Bos taurus; test: Induction of calf thymus DNA intercalation assessed as inhibition of ethidium bromide binding to DNA after 30 mins by fluorescence assay
In short: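 Calf thymus DNA ([…]) premixed with EtBr ([…]) in 10 mM Tris buffer pH 7.2, 30 min at room temperature with shaking. Compound then added at increasing concentrations […], final DMSO 1% (vehicle for untreated control), further 30 min at room temperature. EtBr fluorescence read at 471 nm excitation, emission spectrum collected 500–700 nm.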

[7] = molecular target: T1, Topoisomerase I/II (Homo sapiens) (UniProt P11387+P11388); test: Inhibition of topoisomerase-1/topoisomerase-2 in human HCT15 cell nuclear extract at 25 uM preincubated for 24 hrs followed by supercoiled pBR322 DNA addition measured after 20 mins by ethidium bromide staining based agarose gel electrophoresis method relative to control; type: protein assay
T1 sequence (P11387 whole entry, looked up): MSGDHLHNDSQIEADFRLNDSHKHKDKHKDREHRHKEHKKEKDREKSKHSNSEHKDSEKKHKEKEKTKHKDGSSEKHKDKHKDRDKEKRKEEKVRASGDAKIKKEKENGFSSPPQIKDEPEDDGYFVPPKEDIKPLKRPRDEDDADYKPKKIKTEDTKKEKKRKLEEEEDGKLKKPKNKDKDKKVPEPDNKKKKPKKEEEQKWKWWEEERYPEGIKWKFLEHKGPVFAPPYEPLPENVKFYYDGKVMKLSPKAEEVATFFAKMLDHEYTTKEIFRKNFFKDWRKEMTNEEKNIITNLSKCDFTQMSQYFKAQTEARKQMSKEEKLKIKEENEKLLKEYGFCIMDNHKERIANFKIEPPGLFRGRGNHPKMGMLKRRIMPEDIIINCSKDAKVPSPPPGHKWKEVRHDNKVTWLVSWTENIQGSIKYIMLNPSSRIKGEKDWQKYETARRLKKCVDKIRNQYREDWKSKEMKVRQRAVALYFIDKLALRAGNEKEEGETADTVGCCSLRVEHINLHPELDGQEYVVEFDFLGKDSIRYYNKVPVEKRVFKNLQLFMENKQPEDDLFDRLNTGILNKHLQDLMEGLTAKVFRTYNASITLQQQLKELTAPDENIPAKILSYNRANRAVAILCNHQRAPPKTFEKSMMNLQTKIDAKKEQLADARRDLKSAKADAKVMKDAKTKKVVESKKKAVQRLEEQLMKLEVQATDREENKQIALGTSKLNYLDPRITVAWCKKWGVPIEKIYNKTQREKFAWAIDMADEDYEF
T1 sequence (P11388 whole entry, looked up): as the sequence (P11388 whole entry) above
In short: (§2)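 HCT15 cells treated 24 h at 25, 50 or 100 µM, then nuclear fractions prepared. Nuclear extract incubated with 100 ng pBR322 at 37 °C to read relaxation by endogenous topo I/II. Products run on 1.0% agarose at 50 V for 50 min in TAE, EtBr-stained, UV-visualized. Inhibition percent averaged over three experiments.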

[8] = molecular target: T1, Topoisomerase I/II (Homo sapiens); test: Inhibition of topoisomerase-1/topoisomerase-2 in human HCT15 cell nuclear extract at 50 uM preincubated for 24 hrs followed by supercoiled pBR322 DNA addition measured after 20 mins by ethidium bromide staining based agarose gel electrophoresis method relative to control; type: protein assay; in short: as §2
HCT-15 [9] = test: Potency index, ratio of camptothecin IC50 to compound IC50 for human HCT15 cells; type: functional
HCT-15 [10] = test: Potency index, ratio of etoposide IC50 to compound IC50 for human HCT15 cells; type: functional
HCT-15 [11] = test: Potency index, ratio of adriamycin IC50 to compound IC50 for human HCT15 cells; type: functional
[12] = molecular target: DNA topoisomerase 2-alpha (Homo sapiens) (UniProt P11388); test: Poison activity at human recombinant topoisomerase 2 in human HCT15 cells assessed as […] at 50 uM after 2 hrs by Western blot method; type: cell-based
HCT-15 [13] = test: Induction of DNA damage in human HCT15 cells assessed as comet tail formation at 10 uM after 24 hrs using SYBRGreen stain by electrophoresis based fluorescence microscopic method (reference value: 3 +/- 1.1%); type: functional
[14] = molecular target: DNA topoisomerase 2-alpha (Homo sapiens) (UniProt P11388); test: Poison activity at human recombinant topoisomerase 2 alpha assessed as stabilization of enzyme-DNA cleavable complex by measuring formation of linear DNA at 100 to 500 uM using supercoiled pBR322 DNA after 30 mins by ethidium bromide staining based agarose gel electrophoresis method
In short: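 250 ng supercoiled pBR322 preincubated with 3 units human topo II for 10 min in topo II relaxation buffer. Compound then added at 100 or 500 µM and incubated 30 min more at 37 °C. SDS stop, proteinase K 0.25 mg/mL at 45 °C for 30 min. Run on 1% agarose with EtBr at 30 V for 6 h, linear DNA band scored.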

[15] = molecular target: DNA topoisomerase 2-alpha (Homo sapiens) (UniProt P11388); test: Inhibition of human topoisomerase-2 alpha-mediated kinetoplast DNA decatenation after 30 mins by ethidium bromide staining based agarose gel electrophoresis
In short: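 75 ng kDNA in 50 mM Tris-HCl pH 8.0, 120 mM KCl, 10 mM MgCl₂, 0.5 mM DTT, 0.5 mM ATP, 30 µg/mL BSA. Compound added at 250 or 500 µM final, reaction started with 3 units topo II, 10 µL, 30 min at 37 °C. Stopped with SDS/ficoll/dye, proteinase K 0.25 mg/mL for 30 min. Run on 1.2% agarose containing EtBr.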

Bos taurus [16] = species on record: Bos taurus; test: Induction of calf thymus DNA intercalation assessed as inhibition of ethidium bromide binding to DNA up to 40 uM after 30 mins by fluorescence assay
In short: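 Calf thymus DNA ([…]) premixed with EtBr ([…]) in 10 mM Tris, pH 7.2, for 30 min at room temperature. Compound added at increasing concentrations […], with 1% DMSO final in all wells including control. Incubated 30 min more with shaking. Fluorescence excited at 471 nm, emission collected 500-700 nm.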

[17] = molecular target: T1, Topoisomerase I/II (Homo sapiens); test: Inhibition of topoisomerase-1/topoisomerase-2 in human HCT15 cell nuclear extract at 100 uM preincubated for 24 hrs followed by supercoiled pBR322 DNA addition measured after 20 mins by ethidium bromide staining based agarose gel electrophoresis method relative to control; type: protein assay; in short: as §2
[18] = molecular target: T1, Topoisomerase I/II (Homo sapiens); test: Inhibition of topoisomerase-1/topoisomerase-2 in human HCT15 cell nuclear extract preincubated for 24 hrs followed by supercoiled pBR322 DNA addition measured after 20 mins by ethidium bromide staining based agarose gel electrophoresis method; type: protein assay; in short: as §2
HCT-15 [19] = test: Induction of apoptosis in human HCT15 cells assessed as increase in cleaved PARP level after 24 hrs by Western blot method; type: functional, cell-based
In short: (§3)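 HCT15 cells grown to 80% confluency, then treated 24 h at […]. Lysis buffer: Tris/NaCl/1% Triton X-100 with protease inhibitors. 60 µg protein run on 12% SDS-PAGE and transferred to PVDF. Blocked in 5% milk/TBST, primary antibodies 1:1000 for 2-3 h, HRP anti-rabbit 1:2000 for 2 h, ECL detection.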

HCT-15 [20] = test: Induction of apoptosis in human HCT15 cells assessed as increase in Bax level after 24 hrs by Western blot method; type: functional, cell-based; in short: as §3
HCT-15 [21] = test: Induction of apoptosis in human HCT15 cells assessed as decrease in Bcl2 level after 24 hrs by Western blot method; type: functional, cell-based; in short: as §3

| SMILES | IC50 (HCT-15 [1]) | IC50 (T47D) | inhibition [3] | IC50 (HeLa) | other results |
| --- | --- | --- | --- | --- | --- |
| COc1cccc2c1C(=O)c1c(O)c3c(c(O)c1C2=O)C[C@@](O)(C(=O)CO)C[C@@H]3O[C@H]1C[C@H](N)[C@H](O)[C@H](C)O1 [DOXORUBICIN HYDROCHLORIDE] | 1 µM | 0.3 µM | – | – | – |
| Cc1c2ccncc2c(C)c2c1[nH]c1ccccc12 | – | – | – | – | inhibition [2]: Active |
| Oc1cccc(-c2cc(-c3ccc(Cl)cc3)nc3c2oc2ccccc23)c1 | 0.2 µM | 2.1 µM | 87.9% | 5.7 µM | – |
| Oc1ccccc1-c1cc(-c2ccccc2Cl)nc2c1oc1ccccc12 | 0.4 µM | 3.9 µM | 85.6% | 2.8 µM | – |
| C[C@@H](CN1CC(=O)NC(=O)C1)N1CC(=O)NC(=O)C1 [DEXRAZOXANE] | – | – | – | – | Activity (HCT-15 [4]): 5.5%; Activity (HCT-15 [5]): inactive |
| Oc1ccc(-c2cc(-c3ccccc3Cl)c3oc4ccccc4c3n2)cc1 | 46.2 µM | 0.8 µM | 52.7% | 15.9 µM | – |
| Oc1ccccc1-c1cc(-c2ccc(Cl)cc2)nc2c1oc1ccccc12 | > 50 µM | > 50 µM | 86.7% | 9.5 µM | – |
| Oc1cccc(-c2cc(-c3ccccc3Cl)c3oc4ccccc4c3n2)c1 | 1.4 µM | 0.1 µM | 60.2% | 4.3 µM | – |
| COc1cc(NS(C)(=O)=O)ccc1Nc1c2ccccc2nc2ccccc12 | – | – | – | – | inhibition (Bos taurus [6]): Dose-dependent effect |
| Oc1ccc(-c2cc(-c3ccc(Cl)cc3)c3oc4ccccc4c3n2)cc1 | 21.3 µM | 11.6 µM | 65.6% | 11.8 µM | – |
| Oc1ccc(-c2cc(-c3cccc(Cl)c3)c3oc4ccccc4c3n2)cc1 | 5.9 µM | > 50 µM | 4.9% | > 50 µM | – |
| CC[C@@]1(O)C(=O)OCc2c1cc1n(c2=O)Cc2cc3ccccc3nc2-1 [CAMPTOTHECIN] | 0.6 µM | 2.1 µM | – | 0.09 µM | inhibition [7]: 74.6%; inhibition [8]: 80.5% |
| Oc1ccc(-c2cc(-c3cccc(Cl)c3)nc3c2oc2ccccc23)cc1 | 0.2 µM | 1.9 µM | 95.4% | 0.9 µM | – |
| Oc1ccc(-c2cc(-c3ccccc3Cl)nc3c2oc2ccccc23)cc1 | 0.4 µM | 6.1 µM | 92.8% | 3.9 µM | – |
| Oc1ccccc1-c1cc(-c2cccc(Cl)c2)nc2c1oc1ccccc12 | 0.01 µM | 0.4 µM | 84% | 5.2 µM | Ratio IC50 (HCT-15 [9]): 60; Ratio IC50 (HCT-15 [10]): 540; Ratio IC50 (HCT-15 [11]): 100 |
| Oc1ccccc1-c1cc(-c2ccccc2Cl)c2oc3ccccc3c2n1 | 0.3 µM | 3 µM | 58.2% | 10.9 µM | – |
| COc1cc([C@@H]2c3cc4c(cc3[C@@H](O[C@@H]3O[C@@H]5CO[C@@H](C)O[C@H]5[C@H](O)[C@H]3O)[C@H]3COC(=O)[C@H]23)OCO4)cc(OC)c1O [ETOPOSIDE] | 5.4 µM | 7 µM | – | 9.1 µM | Activity [12]: Active; Activity (HCT-15 [4]): 65.5%; Activity (HCT-15 [13]): 46.3%; Activity (HCT-15 [5]): Active; inhibition [7]: 36.1%; inhibition [8]: 60.9%; inhibition [2]: Active |
| Oc1cccc(-c2cc(-c3cccc(Cl)c3)c3oc4ccccc4c3n2)c1 | 5.9 µM | 1.2 µM | 35% | 6.4 µM | – |
| Oc1ccccc1-c1cc(-c2cccc(Cl)c2)c2oc3ccccc3c2n1 | > 50 µM | > 50 µM | 4.7% | > 50 µM | – |
| Oc1ccc(-c2cc(-c3ccc(Cl)cc3)nc3c2oc2ccccc23)cc1 | 0.2 µM | 5.9 µM | 100% | 4.3 µM | Activity [14]: inactive; inhibition [15]: Dose-dependent effect; Activity [12]: inactive; Activity (HCT-15 [4]): 6.3%; Activity (HCT-15 [5]): inactive; inhibition (Bos taurus [16]): inactive; inhibition [7]: 38.2%; inhibition [8]: 45.5%; inhibition [17]: 58.4%; inhibition [18]: Dose-dependent effect; Activity (HCT-15 [19]): Dose-dependent effect; Activity (HCT-15 [20]): Dose-dependent effect; Activity (HCT-15 [21]): Dose-dependent effect |
| Oc1cccc(-c2cc(-c3ccc(Cl)cc3)c3oc4ccccc4c3n2)c1 | > 50 µM | 2 µM | inactive | 11.1 µM | – |
| Oc1ccccc1-c1cc(-c2ccc(Cl)cc2)c2oc3ccccc3c2n1 | > 50 µM | > 50 µM | 55.8% | > 50 µM | – |
| Oc1cccc(-c2cc(-c3ccccc3Cl)nc3c2oc2ccccc23)c1 | 1.6 µM | 1.5 µM | 82.9% | 4.4 µM | – |
| Oc1cccc(-c2cc(-c3cccc(Cl)c3)nc3c2oc2ccccc23)c1 | 0.4 µM | 1.4 µM | 85.4% | 4.3 µM | – |
